# Sampled rows, rich in hits. Any-hit rate of the full collection: about 1.8%.
# Tn6 DDE FP: disrupts Tn6 cyclic peptide binding to fibrin D-Dimer-E complex. Fibrin DD(E) TRITC-Tn6 fluorescence polarization displacement. inhibition, % at 8.3 µM. 0.21% of 370,000 active;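 active means inhibition above a per-campaign cutoff: mean of compounds within control limits plus 3 SD, cut at about 15% in these data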;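 further: 0% = median of all compound wells on the plate and 100% = blocking peptide control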
# Target sequence (P02675 whole entry, looked up): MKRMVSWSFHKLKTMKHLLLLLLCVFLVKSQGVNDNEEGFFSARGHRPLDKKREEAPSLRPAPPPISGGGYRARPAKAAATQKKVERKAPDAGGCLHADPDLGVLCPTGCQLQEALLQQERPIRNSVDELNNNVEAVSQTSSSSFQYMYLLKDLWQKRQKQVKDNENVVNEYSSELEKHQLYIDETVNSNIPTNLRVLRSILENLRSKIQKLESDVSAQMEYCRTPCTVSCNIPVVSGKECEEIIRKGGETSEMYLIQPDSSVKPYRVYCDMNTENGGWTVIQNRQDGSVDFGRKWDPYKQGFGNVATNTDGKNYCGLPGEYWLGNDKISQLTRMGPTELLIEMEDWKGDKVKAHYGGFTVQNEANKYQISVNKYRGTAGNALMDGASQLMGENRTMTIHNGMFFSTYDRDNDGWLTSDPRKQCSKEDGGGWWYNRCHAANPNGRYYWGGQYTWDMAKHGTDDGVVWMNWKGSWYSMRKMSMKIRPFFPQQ
# HTRA1 inhibitor: blocks human HTRA1 serine peptidase | AID 504803 | recombinant HTRA1, FP-rhodamine activity-based probe, fluorescence polarization | Q92743 | 0.5% of 340,000 active | inhibition, % at 5.96 µM; in the data active means inhibition above about 36%;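 further: 0% = enzyme with DMSO and 100% = wells lacking enzyme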
# mABHD4 FP: inhibitors of mouse ABHD4; inhibition, % at 8.92 µM; 0.54% of 370,000 active; purified mABHD4, FP-Rh probe fluorescence polarization;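 active means inhibition exceeding the mean over every tested compound plus 3 SD, cut at about 30% in these data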;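 further: 0% = plate median of compound wells and 100% = S159A mutant with DMSO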
#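 Assay system: Wild-type mouse ABHD4 protein | Medium: HEPES pH 7.0 buffer, 150 mM NaCl, 0.01% Pluronic F-127 | Incubation: Enzyme–compound pre-incubation 45 min, then probe 60 min, both 25 °C | Technique: Fluorescence polarization with parallel and perpendicular emission, 525/598 nm | Evaluation: % inhibition of FP-Rh probe binding versus controls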
# DDE Tn7 FP inh: inhibitors of Tn7 peptide binding to human fibrin DD(E). FP displacement of FITC-Tn7 peptide from fibrin DD(E); 0% = median of compound wells per plate. P02675. inhibition, % at 8.3 µM. AID 720508. 0.13% of 370,000 active;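 active means inhibition above the mean of compounds falling within the control limits plus 3 SD of them, cut at about 14% in these data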;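 further: 0% = plate median of compound wells and 100% = 10 µM Aha-Tn7 peptide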
#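 assay system = human clot-derived fibrin DD(E) complex | quantity = Fibrin-DD(E) at 2 µM final | timing = 10 min preincubation, 3 h with tracer, room temperature | signal = fluorescence polarization | measure = percent inhibition | benchmarks = high control wells with 10 µM unlabelled Aha-Tn7 peptide (full inhibition) | replicates = singlicate testing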
# TCR CD3 inh: human TCR-CD3 binding inhibition | TAMRA-labeled TCR probe fluorescence, biochemical | inhibition, % at 9.4 µM | 0.37% of 360,000 active | AID 651800; in the data active means inhibition above about 19%;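 further: recombinant mutant TCR 2C K166C tagged with TAMRA read by polarization; 0% = receptor in buffer alone and 100% = receptor with positive control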
# SIAE inh: human SIAE inhibition, primary screen | Q9HAT2 | 0.69% of 370,000 active | SIAE FP-Rh probe binding, fluorescence polarization | inhibition, % at 9.66 µM;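 active means inhibition above a cutoff: mean of compounds within the control limits plus 3 SD of those, cut at about 17% in these data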;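 further: 0% = plate median of compound wells and 100% = probe without SIAE protein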
# mABHD4 conf: ABHD4 (mouse) inhibition, FP confirmation | purified mABHD4, FP-Rh probe fluorescence polarization | AID 720658 | inhibition, % at 8.92 µM | 55% of 1,800 active | shares compounds with mABHD4 FP;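 active means mean inhibition across replicates above the hit cutoff set in the primary screen, cut at about 30% in these data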;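 further: 0% = wild-type ABHD4 with DMSO and 100% = catalytically dead S159A mutant with DMSO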
# SIAE confirm: confirmation of human SIAE inhibitors; shares compounds with SIAE inh; SIAE FP-Rh activity-based probe, fluorescence polarization; inhibition, % at 9.66 µM; 13% of 2,300 active;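 active means mean inhibition of the replicates above the hit cutoff set in the primary screen, cut at about 17% in these data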;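 further: 0% = SIAE with DMSO and probe and 100% = probe without SIAE; inhibitors lower polarization as more probe stays unbound to SIAE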
# Starred values were filed as active, the others as inactive; . = not tested or not shown; ! = not active in a repeat.
SMILES,Tn6 DDE FP,HTRA1 inhibitor,mABHD4 FP,DDE Tn7 FP inh,TCR CD3 inh,SIAE inh,mABHD4 conf,others
Nc1ccc2ccc(O)cc2c1,-16,7,40*,-4,4,19*,33*,SIAE confirm=3
C[C@H](O)[C@@H]1CN2CCc3ccc(N4CCOCC4)cc3[C@@H]2C[C@@H]1N(C)C(=O)c1cccc(Cl)c1,2,.,3,-3,.,7,.,
O=C(c1ccc([N+](=O)[O-])cc1)N1CCSC1c1ccccc1 (configuration not stated),1,7,0,4,9,1,.,
CC(C)=C1C(=O)NN(c2ccc(C)c(Cl)c2)C1=O,4,34,37*,-1,4,12,21,
COc1ccc(CN(C)C(C#Cc2ccccc2)Cc2ccccc2)c(OC)c1 (configuration not stated),4,.,-2,7,.,5,.,
COc1cccc(/C=C2/C(=O)NN(c3ccc(F)cc3)C2=O)c1,12,-5,13,3,-9,4,.,
COc1cccc(/C=C2/C(=O)NN(c3ccc(C)c(C)c3)C2=O)c1,-5,3,35*,-16,5,11,13,
Cc1cc(C)cc(NCc2cc3c(cc2[N+](=O)[O-])OCO3)c1,-2,6,31*,-5,9,11,14,
CCCc1ccc(-c2cc(NC(=O)Cc3c[nH]c4ccccc34)ccc2Nc2cccnc2)cc1,6,.,42*,9,9,11,39*,
Nc1[nH]n2c(=O)cc(-c3ccccc3)nc2c1N=Nc1ccc(S(N)(=O)=O)cc1,-2,14,32*,7,-7,-8,37*,
COCCCNC1=C(Cl)C(=O)c2ccccc2C1=O,-5,8,3,1,7,-4,.,
CC(=O)Oc1ccc2c(=O)c(Oc3ccccc3)coc2c1OC(C)=O,-3,28,37*,-3,10,20*,15,SIAE confirm=3
O=C(CSC1=NNC(c2ccccn2)S1)Nc1ccccc1 (configuration not stated),4,9,53*,-9,-5,9,-16,
COc1cccc(NC(=S)Nc2ccc(O)cc2)c1,7,26,34*,-2,6,17*,20,SIAE confirm=5
CCCCNc1c(-c2ccc(OC)c(SC(C)CC)c2)nc2cc(C)ccn12 (configuration not stated),0,9,44*,5,-6,18*!,65*,SIAE confirm=10
Clc1ccc2c(N/N=C/c3cccc(Br)c3)ccnc2c1,-4,-12,32*,-3,4,27*,31*,SIAE confirm=35*
Cc1ccc(NC(=O)C2CC3CCC2C3)c(C)c1 (configuration not stated),2,.,-7,3,.,1,.,
CC1(C)Cc2c(c(-c3ccco3)[nH]c(=O)c2C#N)CS1,9,8,30*,-8,15,10,5,
Cc1c(/C=N/Nc2nc3ccccc3[nH]2)c2ccccc2n1C,-14,34,41*,2,-8,40*,70*,SIAE confirm=20*
CCOC1=CC2=C(C(=O)C(Cl)=CC2=O)[C@@H]2CN(S(=O)(=O)c3ccc(C)cc3)[C@@H](c3ccccc3)[C@H]12,-13,.,89*,-2,15,23*,101*,SIAE confirm=18*
CCOC(=O)C1=Nc2ccccc2C1=[N+]=[N-],6,-12,5,-2,-7,-4,.,
O=S1(=O)c2ccccc2-c2c(nnn2CC2CCCCC2)CN1C1CC1,6,.,-2,-11,.,-5,.,
O=c1[nH]n2c(=O)c3c([nH]c2c1N=Nc1cccc(Cl)c1)CCC3,-17,20,29,-2,10,-7,.,
CCC(C)c1ccccc1NC(=O)COC(=O)c1ccc(C)c(NC(=O)c2ccco2)c1 (configuration not stated),-2,-20,49*,0,5,-4,-10,
O=C1S/C(=C\c2ccc(O)c([N+](=O)[O-])c2)C(=O)N1Cc1cccc([N+](=O)[O-])c1,-7,.,15,-8,3,7,.,
SMILES,Tn6 DDE FP,HTRA1 inhibitor,mABHD4 FP,DDE Tn7 FP inh,TCR CD3 inh,SIAE inh,mABHD4 conf,others
O=C(CN1CCN(c2ccc(O)cc2)CC1)Nc1cc(S(=O)(=O)N2CCCC2)ccc1Cl,-3,-18,18,-3,-12,7,.,
O=C(O)Cn1c(CC(=O)N2CCCC2)nc2ccccc21,4,-2,-2,1,4,-2,.,
Cc1nn(CCC(=O)NNC(=O)Nc2ccccc2F)c(C)c1[N+](=O)[O-],1,.,2,5,.,-7,.,
O=c1nc2s/c(=C\c3ccc(-c4ccccc4[N+](=O)[O-])o3)c(=O)n2nc1-c1ccccc1,5,27,40*,9,1,22*,34*,SIAE confirm=6
COC(=O)C1=C(C)N(Cc2ccc(C(F)(F)F)cc2)C(=NCc2ccccc2)NC1c1ccccc1 (configuration not stated),2,.,33*,1,-3,-12,48*,
COC(=O)c1cccc(Cn2ccc3ccc(-c4ccc5ccn(C(=O)c6cccc(OC)c6)c5c4)cc32)c1,6,.,-21,-1,.,-9,.,
C=CC[C@H]1c2ccccc2[C@H]2N3N=Cc4ccccc4[C@H]3[C@H](CCCC)C(=O)N2N1C(=O)c1ccccc1,-4,.,2,0,.,3,.,
COc1ccc(NC(=O)c2sc(NC(=O)COc3ccccc3)nc2C)cc1,-5,-5,50*,-3,-1,-9,60*,
COc1ccc(C2C(C(=O)Nc3ccc(F)cc3F)CCC(=O)N2c2ccc(OC)cc2)cc1 (configuration not stated),9,.,-1,6,.,-1,.,
CN(C)c1ccc(N=Nc2ccc(S(=O)(=O)O)cc2)c2ccccc12,-1,26,56*,4,-4,0,60*,
Cc1cccc(NC(=O)Nc2c(-c3ccc(C(F)(F)F)cc3)nc3ncccn23)c1,-9,.,4,6,.,5,.,
COC(=O)[C@]12C[C@H](CC(=O)NCc3ccc(C)o3)C(=O)N(Cc3cccc4ccccc34)C1=C[C@H](C(C)(C)C)O[C@@H]2C,-2,.,-12,-3,.,-8,.,
